Experimental data as given in ChEMBL document CHEMBL1914452, “Arene- and quinoline-sulfonamides as novel 5-HT7 receptor ligands” (Bioorg Med Chem, 2011).

Experiments:
[1] = molecular target: T1, 5-hydroxytryptamine receptor 7 (Homo sapiens, UniProt P34969); test: Displacement of [3H]-5-CT from human 5-HT7 receptor expressed in HEK293 cells after 1 hr by liquid scintillation counting; assay type: cell-based
Summary of the method: (§1)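 Competition binding with 7–9 compound concentrations, each run in triplicate. 5-HT1A, 5-HT2A and α1 sites were native. 5-HT6 used [3H]-LSD and 5-HT7 used [3H]-5-CT, both on cloned human receptors stably expressed in HEK293 cells. After incubation, samples were vacuum-filtered through GF/B filters and washed with ice-cold buffer. Bound radioactivity was counted by liquid scintillation.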

[2] = molecular target: T2, 5-hydroxytryptamine receptor 1A (Rattus norvegicus, UniProt P19327); test: Displacement of [3H]-8-OH-DPAT from 5-HT1A receptor in rat hippocampus by liquid scintillation counting; assay type: tissue-based; summary of the method: as §1
T2 sequence (P19327 whole entry): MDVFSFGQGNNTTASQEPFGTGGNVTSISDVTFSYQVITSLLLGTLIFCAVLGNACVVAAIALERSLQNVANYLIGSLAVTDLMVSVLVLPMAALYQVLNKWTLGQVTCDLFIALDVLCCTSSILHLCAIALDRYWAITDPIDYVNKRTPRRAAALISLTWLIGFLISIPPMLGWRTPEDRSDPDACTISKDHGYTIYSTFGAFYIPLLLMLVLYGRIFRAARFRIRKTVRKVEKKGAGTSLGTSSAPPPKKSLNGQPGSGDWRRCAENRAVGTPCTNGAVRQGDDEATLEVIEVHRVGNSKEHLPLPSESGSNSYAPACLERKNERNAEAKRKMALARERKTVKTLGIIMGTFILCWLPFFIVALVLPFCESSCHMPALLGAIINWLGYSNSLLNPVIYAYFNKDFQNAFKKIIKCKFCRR

[3] = test system: HEK293; test: Selectivity ratio of Ki for 5-HT1A receptor in rat hippocampus to Ki for human 5-HT7 receptor expressed in HEK293 cells; assay type: cell-based
[4] = molecular target: 5-hydroxytryptamine receptor 6 (Homo sapiens, UniProt P50406); test: Displacement of [3H]-LSD from human 5-HT6 receptor expressed in HEK293 cells after 1 hr by liquid scintillation counting; assay type: cell-based; summary of the method: as §1
5-hydroxytryptamine receptor 6, sequence (P50406 whole entry): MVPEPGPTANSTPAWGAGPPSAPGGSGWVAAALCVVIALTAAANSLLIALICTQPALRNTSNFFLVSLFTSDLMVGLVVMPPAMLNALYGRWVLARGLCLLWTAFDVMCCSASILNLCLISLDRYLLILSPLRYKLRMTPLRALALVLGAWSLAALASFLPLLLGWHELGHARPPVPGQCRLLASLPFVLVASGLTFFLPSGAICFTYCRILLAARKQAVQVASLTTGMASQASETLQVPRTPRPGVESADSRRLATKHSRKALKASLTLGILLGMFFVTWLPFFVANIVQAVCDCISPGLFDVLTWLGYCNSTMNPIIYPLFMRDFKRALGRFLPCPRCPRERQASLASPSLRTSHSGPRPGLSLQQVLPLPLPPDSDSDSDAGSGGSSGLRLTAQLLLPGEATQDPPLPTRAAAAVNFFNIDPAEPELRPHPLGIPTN

[5] = molecular target: 5-hydroxytryptamine receptor 2A (Rattus norvegicus, UniProt P14842); test: Displacement of [3H]-ketanserin from 5-HT2A receptor in rat cortex by liquid scintillation counting; summary of the method: as §1
5-hydroxytryptamine receptor 2A, sequence (P14842 whole entry): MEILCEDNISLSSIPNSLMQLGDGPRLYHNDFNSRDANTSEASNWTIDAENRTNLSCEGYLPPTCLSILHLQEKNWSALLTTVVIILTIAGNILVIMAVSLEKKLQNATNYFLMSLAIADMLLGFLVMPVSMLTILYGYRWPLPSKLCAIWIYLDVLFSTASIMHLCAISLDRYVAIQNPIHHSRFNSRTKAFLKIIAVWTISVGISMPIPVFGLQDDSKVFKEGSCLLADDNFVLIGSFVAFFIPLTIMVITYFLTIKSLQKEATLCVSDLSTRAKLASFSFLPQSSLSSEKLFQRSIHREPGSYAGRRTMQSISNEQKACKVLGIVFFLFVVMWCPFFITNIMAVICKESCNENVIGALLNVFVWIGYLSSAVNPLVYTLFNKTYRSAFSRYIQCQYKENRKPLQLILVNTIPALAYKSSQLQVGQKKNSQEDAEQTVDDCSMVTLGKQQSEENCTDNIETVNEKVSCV

[6] = molecular target: T1, 5-hydroxytryptamine receptor 7; test: Antagonist activity at human 5-HT7 receptor expressed in CHO cells assessed as inhibition of serotonin-induced intracellular cAMP accumulation preincubated for 20 mins measured after 10 mins by radioimmunoassay; assay type: functional, cell-based
[7] = test system: Mus musculus; test: Antidepressant like activity in Albino Swiss mouse assessed as reduction of immobility time at 20 mg/kg, ip administered 30 mins before test measured during final 4 mins of the 6 mins session by forced swimming test (reference value: 165 +/- 9.6 sec); assay type: functional; conditions: route intraperitoneal
[8] = test system: Mus musculus; test: Antidepressant like activity in Albino Swiss mouse assessed as reduction of immobility time at 5 mg/kg, ip administered 30 mins before test measured during final 4 mins of the 6 mins session by forced swimming test (reference value: 165 +/- 9.6 sec); assay type: functional; conditions: route intraperitoneal
[9] = test system: Mus musculus; test: Neurotoxicity in Albino Swiss mouse assessed as effect on number of crossings at 10 mg/kg, ip administered 30 mins before test measured for 30 mins; assay type: toxicity, organism-based; set-up: dose 10 mg/kg, route intraperitoneal; conditions: in vivo, 0.5 h
Summary of the method: (§2)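 Spontaneous locomotor activity in mice, recorded over 2–6 min (the swim-test observation window) or over a 30-min session. Drug was suspended in 1% aqueous Tween 80 and given ip at 10 ml/kg, 30 min beforehand, with vehicle-injected controls. Tests ran blind during the light phase (09.00–14.00 h), using 7–10 animals per dose, each used once.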

[10] = test system: Mus musculus; test: Neurotoxicity in Albino Swiss mouse assessed as effect on number of crossings at 10 mg/kg, ip administered 30 mins before test measured for 2 to 6 mins; assay type: toxicity, organism-based; set-up: dose 10 mg/kg, route intraperitoneal; conditions: in vivo; summary of the method: as §2
[11] = test system: Mus musculus; test: Antidepressant like activity in Albino Swiss mouse assessed as reduction of immobility time at 10 mg/kg, ip administered 30 mins before test measured during final 4 mins of the 6 mins session by forced swimming test (reference value: 165 +/- 9.6 sec); assay type: functional; conditions: route intraperitoneal
[12] = test system: Mus musculus; test: Antidepressant like activity in Albino Swiss mouse assessed as reduction in immobility time at 10 mg/kg, ip administered 30 mins before test measured during final 4 mins of the 6 mins session by forced swimming test; assay type: functional; set-up: scale not given: the % may be the effect or the level left; conditions: route intraperitoneal
[13] = molecular target: T3, Adrenergic receptor alpha-1 (Rattus norvegicus, UniProt P15823+P23944+P43140); test: Displacement of [3H]-prazosin from alpha 1 receptor in rat cortex by liquid scintillation counting; summary of the method: as §1
T3 sequence (P15823 whole entry): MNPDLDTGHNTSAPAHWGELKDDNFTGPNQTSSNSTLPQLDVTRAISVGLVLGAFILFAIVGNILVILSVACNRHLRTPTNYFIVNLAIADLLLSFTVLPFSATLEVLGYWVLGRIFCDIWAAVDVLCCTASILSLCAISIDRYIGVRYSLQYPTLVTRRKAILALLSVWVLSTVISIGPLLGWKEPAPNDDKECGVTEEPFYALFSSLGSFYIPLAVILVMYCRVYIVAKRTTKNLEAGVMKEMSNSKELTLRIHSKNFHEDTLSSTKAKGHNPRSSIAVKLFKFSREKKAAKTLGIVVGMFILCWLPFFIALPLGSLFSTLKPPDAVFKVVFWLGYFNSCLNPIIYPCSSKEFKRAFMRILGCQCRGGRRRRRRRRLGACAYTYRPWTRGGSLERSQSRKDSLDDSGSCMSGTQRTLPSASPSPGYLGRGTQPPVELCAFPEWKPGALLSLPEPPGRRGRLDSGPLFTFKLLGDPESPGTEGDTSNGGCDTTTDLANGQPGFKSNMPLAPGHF
T3 sequence (P23944 whole entry): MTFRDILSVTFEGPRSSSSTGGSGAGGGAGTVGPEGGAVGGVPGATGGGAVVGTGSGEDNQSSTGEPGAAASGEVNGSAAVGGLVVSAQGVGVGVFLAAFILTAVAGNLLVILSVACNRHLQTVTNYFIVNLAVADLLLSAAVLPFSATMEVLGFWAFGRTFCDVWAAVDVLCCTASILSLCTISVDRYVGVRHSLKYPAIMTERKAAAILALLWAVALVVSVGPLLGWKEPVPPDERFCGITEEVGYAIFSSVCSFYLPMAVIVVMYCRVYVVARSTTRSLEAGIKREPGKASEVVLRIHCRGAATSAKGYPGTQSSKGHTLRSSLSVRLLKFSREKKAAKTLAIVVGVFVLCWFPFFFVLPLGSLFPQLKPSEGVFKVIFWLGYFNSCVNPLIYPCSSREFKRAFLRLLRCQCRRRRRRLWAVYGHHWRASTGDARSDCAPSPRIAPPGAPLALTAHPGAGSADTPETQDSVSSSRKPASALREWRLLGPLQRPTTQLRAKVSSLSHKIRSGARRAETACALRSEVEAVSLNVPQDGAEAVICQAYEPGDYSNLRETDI
T3 sequence (P43140 whole entry): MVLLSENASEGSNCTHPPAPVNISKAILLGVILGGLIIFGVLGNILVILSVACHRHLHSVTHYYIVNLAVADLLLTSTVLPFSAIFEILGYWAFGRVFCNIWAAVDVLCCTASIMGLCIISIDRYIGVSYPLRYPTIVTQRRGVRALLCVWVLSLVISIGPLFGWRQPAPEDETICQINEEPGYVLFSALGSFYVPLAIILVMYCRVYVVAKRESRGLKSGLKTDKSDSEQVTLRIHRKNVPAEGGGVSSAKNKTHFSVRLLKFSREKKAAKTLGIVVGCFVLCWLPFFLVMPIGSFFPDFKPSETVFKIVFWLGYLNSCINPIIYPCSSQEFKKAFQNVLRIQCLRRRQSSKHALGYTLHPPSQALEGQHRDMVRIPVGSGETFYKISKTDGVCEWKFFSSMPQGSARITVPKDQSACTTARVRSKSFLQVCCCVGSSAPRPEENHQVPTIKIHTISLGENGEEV

T1 sequence (P34969 whole entry): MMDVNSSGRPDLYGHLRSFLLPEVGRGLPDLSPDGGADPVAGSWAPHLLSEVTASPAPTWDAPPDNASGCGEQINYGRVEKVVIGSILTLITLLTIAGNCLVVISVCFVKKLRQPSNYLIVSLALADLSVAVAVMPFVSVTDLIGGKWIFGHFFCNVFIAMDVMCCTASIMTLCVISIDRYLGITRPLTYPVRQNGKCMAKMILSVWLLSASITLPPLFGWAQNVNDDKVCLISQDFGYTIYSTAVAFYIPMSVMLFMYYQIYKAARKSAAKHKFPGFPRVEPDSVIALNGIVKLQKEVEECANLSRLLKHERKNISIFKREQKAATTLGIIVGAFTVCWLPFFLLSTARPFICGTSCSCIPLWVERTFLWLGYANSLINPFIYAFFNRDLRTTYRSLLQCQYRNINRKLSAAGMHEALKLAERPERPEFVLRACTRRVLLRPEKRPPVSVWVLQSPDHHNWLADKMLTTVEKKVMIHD

| Ki [1] | Ki [2] | Ki [4] | Ki [5] | Structure (SMILES) | Ratio Ki [3] | also measured |
| --- | --- | --- | --- | --- | --- | --- |
| 79 nM | 3.7 nM |  |  | COc1ccccc1N1CCN(CCCCNS(=O)(=O)c2cnc3ccccc3c2)CC1 | 0.05 |  |
| 995 nM | 1450 nM |  |  | O=S(=O)(NCCCCN1CCC2CCCCC2C1)c1cnc2ccccc2c1 (centres undefined) | 1.5 |  |
| 224 nM | 233 nM | 8250 nM | 1520 nM | O=S(=O)(NCCCCN1CCc2ccccc2C1)c1ccc2ncccc2c1 | 1 |  |
| 13 nM | 1100 nM | 1950 nM | 6280 nM | CCN(CCCCN1CCC2CCCCC2C1)S(=O)(=O)c1cccc2cccnc12 (centres undefined) | 84.5 | Kb [6]: 140 nM; Time [7]: 182.3 s; Time [8]: 155.2 s; Activity [9]: Non-toxic; Activity [10]: Non-toxic; Time [11]: 128.1 s; Activity [12]: 22%; Ki [13]: 155 nM |
| 235 nM |  |  |  | NCCCN(CCCCN1CCc2ccccc2C1)S(=O)(=O)c1ccccc1 |  |  |
| 37 nM | 30 nM |  |  | CCN(CCCCN1CCN(c2ccccc2OC)CC1)S(=O)(=O)c1cccc2cccnc12 | 0.8 |  |
| 187 nM | 325 nM | 14500 nM | 5090 nM | CCN(CCCCN1CCC2CCCCC2C1)S(=O)(=O)c1cnc2ccccc2c1 (centres undefined) | 1.7 |  |
| 270 nM |  |  |  | O=S(=O)(NCCCN1CCc2ccccc2C1)c1ccccc1 |  |  |
| 80 nM |  |  |  | O=S(=O)(NCCCN1CCc2ccccc2C1)c1ccc2ccccc2c1 |  |  |
| 38 nM | 9.3 nM |  |  | CCN(CCCCN1CCN(c2ccccc2OC)CC1)S(=O)(=O)c1cnc2ccccc2c1 | 0.2 |  |
| 88 nM | 271 nM | 1460 nM | 4180 nM | O=S(=O)(NCCCCN1CCc2ccccc2C1)c1cccc2cccnc12 | 3 |  |
| 55 nM | 53 nM |  |  | COc1ccccc1N1CCN(CCCCNS(=O)(=O)c2cccc3cccnc23)CC1 | 0.9 |  |
| 773 nM |  |  |  | O=S(=O)(NCCN1CCc2ccccc2C1)c1ccccc1 |  |  |
| 506 nM | 986 nM | 17400 nM | 1080 nM | O=S(=O)(NCCCCN1CCc2sccc2C1)c1cnc2ccccc2c1 | 1.9 |  |
| 29 nM | 25 nM | 1920 nM | 1320 nM | CCN(CCCN1CCN(c2ccccc2OC)CC1)S(=O)(=O)c1ccc2ncccc2c1 | 0.9 |  |
|  |  |  |  | CC1CCN(CC[C@H]2CCCN2S(=O)(=O)c2cccc(O)c2)CC1 |  | Time [7]: 139.3 s; Time [8]: 136.1 s; Activity [9]: Non-toxic; Activity [10]: Non-toxic; Time [11]: 110.8 s; Activity [12]: 33% |
| 90 nM | 37 nM | 1640 nM | 2160 nM | COc1ccccc1N1CCN(CCCNS(=O)(=O)c2cccc3cccnc23)CC1 | 0.4 |  |

| Ki [1] | Ki [2] | Ki [4] | Ki [5] | Structure (SMILES) | Ratio Ki [3] | also measured |
| --- | --- | --- | --- | --- | --- | --- |
| 41 nM | 21 nM |  |  | CCN(CCCCN1CCN(c2ccccc2OC)CC1)S(=O)(=O)c1ccc2ncccc2c1 | 0.5 |  |
| 296 nM |  |  |  | O=S(=O)(NCCCCN1CCc2ccccc2C1)c1cccc2ccccc12 |  |  |
| 3010 nM |  |  |  | NCCCN(CCN1CCc2ccccc2C1)S(=O)(=O)c1ccccc1 |  |  |
| 228 nM | 305 nM | 8640 nM | 590 nM | O=S(=O)(NCCCCN1CCc2ccccc2C1)c1cnc2ccccc2c1 | 1.3 |  |
| 19 nM |  |  |  | CCN(CCCN1CCN(c2ccccc2OC)CC1)S(=O)(=O)c1ccc(C)cc1 |  |  |
| 156 nM | 18 nM | 2840 nM | 825 nM | COc1ccccc1N1CCN(CCCNS(=O)(=O)c2ccc3ncccc3c2)CC1 | 0.1 |  |
| 33 nM | 313 nM | 4590 nM | 1790 nM | CCN(CCCCCN1CCC2CCCCC2C1)S(=O)(=O)c1cccc2cccnc12 (centres undefined) | 9.5 | Kb [6]: 1300 nM; Time [7]: 181.2 s; Time [8]: 144.8 s; Time [11]: 158.6 s; Ki [13]: 92 nM |
| 1420 nM | 4310 nM |  |  | O=S(=O)(NCCCN1CCC2CCCCC2C1)c1ccc2ncccc2c1 (centres undefined) | 3 |  |
| 360 nM |  |  |  | COc1cccc2c1CCN(CCCNS(=O)(=O)c1cccc3ccccc13)C2 |  |  |
| 94 nM |  |  |  | O=S(=O)(NCCCCN1CCc2ccccc2C1)c1ccccc1 |  |  |
| 267 nM |  |  |  | NCCN(CCCN1CCc2ccccc2C1)S(=O)(=O)c1ccccc1 |  |  |
| 335 nM |  |  |  | NCCCN(CCCN1CCc2ccccc2C1)S(=O)(=O)c1ccccc1 |  |  |
| 78 nM |  |  |  | O=S(=O)(NCCN1CCc2ccccc2C1)c1ccc2ccccc2c1 |  |  |
| 1260 nM | 3570 nM |  |  | O=S(=O)(NCCCCN1CCC2CCCCC2C1)c1cccc2cccnc12 (centres undefined) | 2.8 |  |
| 64 nM |  |  |  | O=S(=O)(NCCCCN1CCc2ccccc2C1)c1ccc2ccccc2c1 |  |  |
| 334 nM | 483 nM | 17500 nM | 2650 nM | O=S(=O)(NCCCCN1CCc2sccc2C1)c1ccc2cccnc2c1 | 1.4 |  |
| 132 nM | 40 nM |  |  | COc1ccccc1N1CCN(CCCCNS(=O)(=O)c2ccc3ncccc3c2)CC1 | 0.3 |  |
